Test results reported in ChEMBL document CHEMBL1629638, “Pyrosequencing using the single-nucleotide polymorphism protocol for rapid determination of TEM- and SHV-type extended-spectrum beta-lactamases in clinical isolates and identification of the novel beta-lactamase genes blaSHV-48, blaSHV-105, and blaTEM-155” (2009).
Converted amounts (≈) assume the structure as drawn.

Tests used:
Type in all cases: functional
Escherichia coli [1] = assay: Antimicrobial activity against Escherichia coli DH5[alpha] by microdilution method in presence of clavulanic acid
In short: (§1)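 Broth microdilution MIC. Plates of serial antibiotic dilutions inoculated to 10^5 CFU/ml and incubated 18 to 22 h at 35°C in ambient air. MIC is the lowest concentration giving complete growth inhibition by unaided eye. The recombinant strains carry shotgun-cloned bla genes in pCLL2300.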

Escherichia coli [2] = assay: Antimicrobial activity against Escherichia coli ATCC 25922 by microdilution method in presence of clavulanic acid; in short: as §1
Escherichia coli [3] = assay: Antimicrobial activity against Escherichia coli DH5[alpha] isolate GC 8133 expressing bla […] gene by microdilution method in presence of clavulanic acid; in short: as §1
Escherichia coli [4] = assay: Antimicrobial activity against Escherichia coli DH5[alpha] isolate GC 8128 expressing bla SHV-105 gene by microdilution method in presence of clavulanic acid; in short: as §1
Escherichia coli [5] = assay: Antimicrobial activity against Escherichia coli DH5[alpha] isolate GC 7668 expressing bla SHV-48 gene by microdilution method in presence of clavulanic acid; in short: as §1
Escherichia coli [6] = assay: Antimicrobial activity against Escherichia coli DH5[alpha] isolate GC 8130 expressing bla SHV-1 gene by microdilution method in presence of clavulanic acid; in short: as §1
Escherichia coli [7] = assay: Antimicrobial activity against Escherichia coli DH5[alpha] isolate GC 7668 expressing bla SHV-48 gene by microdilution method
In short: (§2)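 Broth microdilution MIC. Plates with serial dilutions of each β-lactam inoculated to 10^5 CFU/ml, incubated 18 to 22 h at 35°C in ambient air. MIC = lowest concentration completely inhibiting growth by unaided eye. Strains carrying the novel β-lactamases are recombinants, with the genes shotgun cloned into pCLL2300.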

Escherichia coli [8] = assay: Antimicrobial activity against Escherichia coli DH5[alpha] isolate GC 8130 expressing bla SHV-1 gene by microdilution method; in short: as §2
Escherichia coli [9] = assay: Antimicrobial activity against Escherichia coli DH5[alpha] by microdilution method; in short: as §2
Escherichia coli [10] = assay: Antimicrobial activity against Escherichia coli ATCC 25922 by microdilution method; in short: as §2
Escherichia coli [11] = assay: Antimicrobial activity against Escherichia coli DH5[alpha] isolate GC 8133 expressing bla […] gene by microdilution method
In short: (§3)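 Recombinant strains carrying the cloned β-lactamase gene (shotgun cloned into pCLL2300, confirmed by standard sequencing) tested by broth microdilution. Serial antibiotic dilutions were inoculated to 10^5 CFU/ml and incubated 18 to 22 h at 35°C in ambient air. MIC was the lowest concentration completely inhibiting growth by unaided eye.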

Escherichia coli [12] = assay: Antimicrobial activity against Escherichia coli DH5[alpha] isolate GC 8128 expressing bla SHV-105 gene by microdilution method; in short: as §3
Escherichia coli [13] = assay: Antimicrobial activity against Escherichia coli DH5[alpha] isolate GC 8133 expressing bla […] gene by Etest method in presence of clavulanic acid
Escherichia coli [14] = assay: Antimicrobial activity against Escherichia coli ATCC 25922 by Etest method in presence of clavulanic acid
Escherichia coli [15] = assay: Antimicrobial activity against Escherichia coli DH5[alpha] by Etest method in presence of clavulanic acid
Escherichia coli [16] = assay: Antimicrobial activity against Escherichia coli DH5[alpha] isolate GC 8128 expressing bla SHV-105 gene by Etest method in presence of clavulanic acid
In short: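 The blaSHV-105 gene was shotgun-cloned into vector pCLL2300, and the insert was confirmed by standard sequencing. The recombinant E. coli strain carrying it was tested against a β-lactam panel in Etest format.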

Escherichia coli [17] = assay: Antimicrobial activity against Escherichia coli DH5[alpha] isolate GC 7668 expressing bla SHV-48 gene by Etest method in presence of clavulanic acid
Escherichia coli [18] = assay: Antimicrobial activity against Escherichia coli DH5[alpha] by Etest method
Escherichia coli [19] = assay: Antimicrobial activity against Escherichia coli DH5[alpha] isolate GC 8130 expressing bla SHV-1 gene by Etest method in presence of clavulanic acid
Escherichia coli [20] = assay: Antimicrobial activity against Escherichia coli ATCC 25922 by Etest method
Escherichia coli [21] = assay: Antimicrobial activity against Escherichia coli DH5[alpha] isolate GC 8133 expressing bla […] gene by Etest method
Escherichia coli [22] = assay: Antimicrobial activity against Escherichia coli DH5[alpha] isolate GC 8128 expressing bla SHV-105 gene by Etest method
Escherichia coli [23] = assay: Antimicrobial activity against Escherichia coli DH5[alpha] isolate GC 7668 expressing bla SHV-48 gene by Etest method
Escherichia coli [24] = assay: Antimicrobial activity against Escherichia coli DH5[alpha] isolate GC 8130 expressing bla SHV-1 gene by Etest method
Escherichia coli [25] = assay: Antimicrobial activity against Escherichia coli DH5[alpha] by microdilution method in presence of Tazobactam; in short: as §1
Escherichia coli [26] = assay: Antimicrobial activity against Escherichia coli ATCC 25922 by microdilution method in presence of Tazobactam; in short: as §1
Escherichia coli [27] = assay: Antimicrobial activity against Escherichia coli DH5[alpha] isolate GC 8133 expressing bla […] gene by microdilution method in presence of Tazobactam; in short: as §1
Escherichia coli [28] = assay: Antimicrobial activity against Escherichia coli DH5[alpha] isolate GC 8128 expressing bla SHV-105 gene by microdilution method in presence of Tazobactam; in short: as §1
Escherichia coli [29] = assay: Antimicrobial activity against Escherichia coli DH5[alpha] isolate GC 7668 expressing bla SHV-48 gene by microdilution method in presence of Tazobactam; in short: as §1
Escherichia coli [30] = assay: Antimicrobial activity against Escherichia coli DH5[alpha] isolate GC 8130 expressing bla SHV-1 gene by microdilution method in presence of Tazobactam; in short: as §1

Compound	MIC (Escherichia coli [7]) [µg/mL]	MIC (Escherichia coli [8]) [µg/mL]	MIC (Escherichia coli [9]) [µg/mL]	MIC (Escherichia coli [10]) [µg/mL]	MIC (Escherichia coli [11]) [µg/mL]	MIC (Escherichia coli [12]) [µg/mL]	also measured
CC1(C)S[C@@H]2[C@H](NC(=O)[C@H](N)c3ccc(O)cc3)C(=O)N2[C@H]1C(=O)O [AMOXICILLIN]	–	–	–	–	–	–	MIC (Escherichia coli [1]): 8 µg/mL; MIC (Escherichia coli [2]): 8 µg/mL; MIC (Escherichia coli [3]): 32 µg/mL; MIC (Escherichia coli [4]): 16 µg/mL; MIC (Escherichia coli [5]): 32 µg/mL; MIC (Escherichia coli [6]): 16 µg/mL
CC1(C)S[C@@H]2[C@H](NC(=O)[C@H](N)c3ccccc3)C(=O)N2[C@H]1C(=O)O [AMPICILLIN]	> 128	> 128	8 (≈ 22.9 µM)	4 (≈ 11.4 µM)	> 128	> 128	–
C[C@H]1[C@H](NC(=O)/C(=N\OC(C)(C)C(=O)O)c2csc(N)n2)C(=O)N1S(=O)(=O)O [AZTREONAM]	0.5 (≈ 1.15 µM)	0.25 (≈ 0.574 µM)	≤ 0.125	0.25 (≈ 0.574 µM)	> 128	> 128	–
CO/N=C(\C(=O)N[C@@H]1C(=O)N2C(C(=O)[O-])=C(C[N+]3(C)CCCC3)CS[C@H]12)c1csc(N)n1 [CEFEPIME]	0.5 (≈ 1.04 µM)	–	≤ 0.125	≤ 0.125	128 (≈ 266 µM)	16 (≈ 33.3 µM)	–
CO/N=C(\C(=O)N[C@@H]1C(=O)N2C(C(=O)O)=C(COC(C)=O)CS[C@H]12)c1csc(N)n1 [CEFOTAXIME]	≤ 0.125	≤ 0.125	≤ 0.125	≤ 0.125	32 (≈ 70.3 µM)	128 (≈ 281 µM)	MIC (Escherichia coli [13]): 0.023 µg/mL; MIC (Escherichia coli [14]): 0.047 µg/mL; MIC (Escherichia coli [15]): 0.023 µg/mL; MIC (Escherichia coli [16]): 0.032 µg/mL; MIC (Escherichia coli [17]): 0.023 µg/mL; MIC (Escherichia coli [18]): < 0.25 µg/mL; MIC (Escherichia coli [19]): 0.023 µg/mL; MIC (Escherichia coli [20]): < 0.25 µg/mL; MIC (Escherichia coli [21]): 2 µg/mL (≈ 4.39 µM); MIC (Escherichia coli [22]): > 16 µg/mL; MIC (Escherichia coli [23]): < 0.25 µg/mL; MIC (Escherichia coli [24]): < 0.25 µg/mL
CO[C@@]1(NC(=O)Cc2cccs2)C(=O)N2C(C(=O)O)=C(COC(N)=O)CS[C@@H]21 [CEFOXITIN]	4 (≈ 9.36 µM)	16 (≈ 37.4 µM)	8 (≈ 18.7 µM)	4 (≈ 9.36 µM)	8 (≈ 18.7 µM)	8 (≈ 18.7 µM)	–
CC(C)(O/N=C(\C(=O)N[C@@H]1C(=O)N2C(C(=O)[O-])=C(C[n+]3ccccc3)CS[C@H]12)c1csc(N)n1)C(=O)O [CEFTAZIDIME]	1 (≈ 1.83 µM)	0.5 (≈ 0.915 µM)	0.25 (≈ 0.457 µM)	0.25 (≈ 0.457 µM)	> 128	> 128	MIC (Escherichia coli [13]): 0.5 µg/mL; MIC (Escherichia coli [14]): 0.125 µg/mL; MIC (Escherichia coli [15]): 0.094 µg/mL; MIC (Escherichia coli [16]): 0.25 µg/mL; MIC (Escherichia coli [17]): 0.125 µg/mL; MIC (Escherichia coli [18]): < 0.5 µg/mL; MIC (Escherichia coli [19]): 0.125 µg/mL; MIC (Escherichia coli [20]): < 0.5 µg/mL; MIC (Escherichia coli [21]): > 32 µg/mL; MIC (Escherichia coli [22]): > 32 µg/mL; MIC (Escherichia coli [23]): < 0.5 µg/mL; MIC (Escherichia coli [24]): < 0.5 µg/mL
CO/N=C(\C(=O)N[C@@H]1C(=O)N2C(C(=O)O)=C(COC(N)=O)CS[C@H]12)c1ccco1 [CEFUROXIME]	≤ 0.125	0.25 (≈ 0.589 µM)	≤ 0.125	≤ 0.125	64 (≈ 151 µM)	128 (≈ 302 µM)	–
C[C@@H](O)[C@H]1C(=O)N2C(C(=O)O)=C(SCCNC=N)C[C@H]12 [IMIPENEM ANHYDROUS]	0.25 (≈ 0.835 µM)	–	0.25 (≈ 0.835 µM)	≤ 0.125	0.25 (≈ 0.835 µM)	–	–
CCN1CCN(C(=O)N[C@@H](C(=O)N[C@@H]2C(=O)N3[C@@H]2SC(C)(C)[C@@H]3C(=O)O)c2ccccc2)C(=O)C1=O [PIPERACILLIN]	> 128	64 (≈ 124 µM)	0.5 (≈ 0.966 µM)	2 (≈ 3.86 µM)	> 128	> 128	MIC (Escherichia coli [25]): 0.5 µg/mL; MIC (Escherichia coli [26]): 2 µg/mL; MIC (Escherichia coli [27]): 2 µg/mL; MIC (Escherichia coli [28]): 1 µg/mL; MIC (Escherichia coli [29]): > 128 µg/mL; MIC (Escherichia coli [30]): 1 µg/mL
